Test results from ChEMBL document CHEMBL4725242, “Discovery of GS-9688 (Selgantolimod) as a Potent and Selective Oral Toll-Like Receptor 8 Agonist for the Treatment of Chronic Hepatitis B” (J Med Chem, 2020).

Assays:
[1] = target: T1, Toll-like receptor 7 (Homo sapiens, UniProt Q9NYK1); test: Agonist activity at TLR7 in human cryopreserved PBMC assessed as induction of IFNalpha production measured after 24 hrs
T1 sequence (Q9NYK1 whole entry): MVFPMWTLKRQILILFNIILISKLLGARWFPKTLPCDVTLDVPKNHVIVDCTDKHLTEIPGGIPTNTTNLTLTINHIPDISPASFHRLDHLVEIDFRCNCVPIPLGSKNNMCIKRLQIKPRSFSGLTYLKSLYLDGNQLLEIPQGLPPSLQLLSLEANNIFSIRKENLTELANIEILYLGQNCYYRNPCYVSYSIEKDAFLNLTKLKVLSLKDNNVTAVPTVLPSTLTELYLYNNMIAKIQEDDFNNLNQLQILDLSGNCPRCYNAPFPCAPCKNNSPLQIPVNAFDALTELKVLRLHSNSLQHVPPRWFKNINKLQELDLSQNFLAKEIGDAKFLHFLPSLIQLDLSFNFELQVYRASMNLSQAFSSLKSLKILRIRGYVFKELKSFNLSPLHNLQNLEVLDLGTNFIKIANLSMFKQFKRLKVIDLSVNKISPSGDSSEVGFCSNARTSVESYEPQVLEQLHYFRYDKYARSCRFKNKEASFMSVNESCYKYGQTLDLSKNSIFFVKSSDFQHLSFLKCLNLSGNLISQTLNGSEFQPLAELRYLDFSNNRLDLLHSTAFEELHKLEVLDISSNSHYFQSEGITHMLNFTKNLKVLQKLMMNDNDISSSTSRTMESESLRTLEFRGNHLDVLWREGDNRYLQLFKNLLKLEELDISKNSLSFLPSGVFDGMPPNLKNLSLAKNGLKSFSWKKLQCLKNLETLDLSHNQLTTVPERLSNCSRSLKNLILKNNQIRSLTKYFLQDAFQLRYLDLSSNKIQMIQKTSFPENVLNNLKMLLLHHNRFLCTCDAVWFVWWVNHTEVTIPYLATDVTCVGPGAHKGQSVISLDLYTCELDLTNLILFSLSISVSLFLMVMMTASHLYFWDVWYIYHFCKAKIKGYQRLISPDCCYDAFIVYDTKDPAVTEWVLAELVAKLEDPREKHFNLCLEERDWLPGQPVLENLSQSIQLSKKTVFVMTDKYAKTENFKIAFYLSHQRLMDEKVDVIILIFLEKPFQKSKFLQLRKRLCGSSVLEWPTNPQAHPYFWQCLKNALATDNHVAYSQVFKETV
In short: (§1)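 Cryopreserved healthy-donor human PBMC, recovered 2 h at 37°C/5% CO2, then 100k cells/well in RPMI/10% FBS exposed 24 h at 37°C to a 10-point half-log dilution series (0.5% final DMSO). Supernatant IFNα-2a quantified by MSD electrochemiluminescence immunoassay. For the ratio, divided by the IL-12p40 EC50 from the same PBMC screen.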

[2] = target: T2, Toll-like receptor 8 (Homo sapiens, UniProt Q9NR97); test: Agonist activity at TLR8 in human cryopreserved PBMC assessed as induction of IL-12p40 production measured after 24 hrs
T2 sequence (Q9NR97 whole entry): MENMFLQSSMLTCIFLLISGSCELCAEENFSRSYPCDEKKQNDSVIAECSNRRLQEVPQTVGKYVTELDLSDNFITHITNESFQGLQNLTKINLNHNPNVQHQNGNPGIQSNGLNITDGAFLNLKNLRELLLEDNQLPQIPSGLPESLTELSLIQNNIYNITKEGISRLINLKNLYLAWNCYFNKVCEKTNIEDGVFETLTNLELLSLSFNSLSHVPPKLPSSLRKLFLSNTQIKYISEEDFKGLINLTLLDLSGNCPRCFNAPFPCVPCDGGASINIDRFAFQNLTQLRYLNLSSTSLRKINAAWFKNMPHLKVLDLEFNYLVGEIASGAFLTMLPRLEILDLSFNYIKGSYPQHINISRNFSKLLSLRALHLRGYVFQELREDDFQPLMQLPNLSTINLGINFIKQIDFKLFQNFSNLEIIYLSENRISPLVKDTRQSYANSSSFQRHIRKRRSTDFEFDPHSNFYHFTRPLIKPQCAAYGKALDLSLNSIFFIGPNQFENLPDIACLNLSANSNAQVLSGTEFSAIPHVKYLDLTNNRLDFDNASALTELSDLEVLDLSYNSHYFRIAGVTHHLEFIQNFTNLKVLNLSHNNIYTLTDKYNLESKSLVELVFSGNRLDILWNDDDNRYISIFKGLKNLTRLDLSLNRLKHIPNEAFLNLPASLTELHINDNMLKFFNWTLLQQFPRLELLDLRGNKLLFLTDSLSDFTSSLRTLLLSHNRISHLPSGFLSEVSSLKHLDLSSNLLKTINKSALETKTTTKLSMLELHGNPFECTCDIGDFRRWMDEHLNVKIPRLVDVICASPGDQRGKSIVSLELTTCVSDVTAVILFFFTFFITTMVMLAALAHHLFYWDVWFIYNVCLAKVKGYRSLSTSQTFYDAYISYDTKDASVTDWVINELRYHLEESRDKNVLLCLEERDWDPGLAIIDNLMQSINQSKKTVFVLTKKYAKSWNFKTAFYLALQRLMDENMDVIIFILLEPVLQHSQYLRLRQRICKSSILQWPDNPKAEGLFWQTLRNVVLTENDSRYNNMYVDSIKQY

[3] = Cytotoxicity against human MT4 cells assessed as reduction in cell viability measured after 4 to 5 days by celltiter-glo assay; type: cell-based; details: time 4-5 day
[4] = Selectivity index, ratio of CC50 for human MT4 cells to EC50 for TLR8 in human cryopreserved PBMC assessed as induction of IL-12p40 production
[5] = Dissociation constant, pKa of the compound; type: physicochemical
[6] = species: Homo sapiens; test: Selectivity ratio of EC50 for TLR7 in human cryopreserved PBMC assessed as induction of IFNalpha production to EC50 for TLR8 in human cryopreserved PBMC assessed as induction of IL-12p40 production
In short: as §1, with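 “immunoassay. Normalized to 10 µM GS-9620 positive and DMSO negative controls; EC50 from 4-parameter logistic fit.” for “immunoassay.”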

[7] = Apparent permeability across apical to basolateral side in human Caco2 cells measured after 1 to 2 hrs by LC-MS/MS analysis; details: Caco-2
[8] = Apparent permeability across basolateral to apical side in human Caco2 cells measured after 1 to 2 hrs by LC-MS/MS analysis; details: Caco-2
[9] = Clearance in rat hepatic microsomes at 2 uM measured up to 60 mins in presence of NADPH generating system by LC-MS/MS analysis; type: ADME, Microsome; details: liver microsomes
[10] = Clearance in dog hepatic microsomes at 2 uM measured up to 60 mins in presence of NADPH generating system by LC-MS/MS analysis; type: ADME, Canis lupus familiaris, Microsome; details: liver microsomes
[11] = Clearance in cynomolgus monkey hepatic microsomes at 2 uM measured up to 60 mins in presence of NADPH generating system by LC-MS/MS analysis; type: ADME, Macaca fascicularis, Microsome; details: liver microsomes
[12] = Clearance in human hepatic microsomes at 2 uM measured up to 60 mins in presence of NADPH generating system by LC-MS/MS analysis; type: ADME, Microsome; details: liver microsomes
[13] = Drug metabolism in human hepatocytes assessed as core oxidation; type: ADME, cell-based, Hepatocyte

Compound | EC50 [1] | EC50 [2] | CC50 [3] | also measured
CCCCC[C@H](CO)Nc1nc(N)nc2cccnc12 | > 20 µM | 3.33 µM | – | –
CCC[C@](C)(CO)Nc1nc(N)nc2cccnc12 | > 50 µM | 2.4 µM | > 50 µM | Ratio CC50/EC50 [4]: >21
CCCC[C@](C)(CO)Nc1nc(N)nc2cc(C)cnc12 | > 50 µM | 0.16 µM | 23 µM | pKa [5]: 7.1; Ratio EC50 [6]: > 185; Ratio CC50/EC50 [4]: 144; Papp A→B [7]: 31 ×10⁻⁶ cm/s; Papp B→A [8]: 29 ×10⁻⁶ cm/s; CLhep predicted at 2 µM [9]: 63.3 mL/min/kg; CLhep predicted at 2 µM [10]: 18.3 mL/min/kg; CLhep predicted at 2 µM [11]: 25 mL/min/kg; CLhep predicted at 2 µM [12]: 8.33 mL/min/kg
CCCCC[C@](C)(CO)Nc1nc(N)nc2cccnc12 | 20 µM | 0.58 µM | 17 µM | Ratio CC50/EC50 [4]: 29
CCCC[C@H](CO)Nc1nc(N)nc2ccccc12 | > 50 µM | 1.84 µM | – | pKa [5]: 8.2
CCC[C@@H](CO)Nc1nc(N)nc2cccnc12 | 2 µM | 0.43 µM | – | –
CCCC[C@](C)(CO)Nc1nc(N)nc2cc(Cl)cnc12 | > 42 µM | 0.27 µM | 22 µM | pKa [5]: 6.4; CLhep predicted at 2 µM [9]: 56.7 mL/min/kg; CLhep predicted at 2 µM [10]: 30 mL/min/kg; CLhep predicted at 2 µM [11]: 23.3 mL/min/kg; CLhep predicted at 2 µM [12]: 16.7 mL/min/kg
CCCC[C@@](C)(CO)Nc1nc(N)nc2cccnc12 | 7.9 µM | 2.4 µM | 26 µM | Ratio CC50/EC50 [4]: 11; Papp A→B [7]: 32 ×10⁻⁶ cm/s; Papp B→A [8]: 31 ×10⁻⁶ cm/s; CLhep predicted at 2 µM [9]: 58.3 mL/min/kg; CLhep predicted at 2 µM [10]: 25 mL/min/kg; CLhep predicted at 2 µM [11]: 23.3 mL/min/kg; CLhep predicted at 2 µM [12]: 13.3 mL/min/kg; Drug metabolism [13]: Metabolite_Detected
CCCC[C@H](CN)Nc1nc(N)nc2cccnc12 | > 50 µM | 25 µM | – | –
CCCC[C@@H](CO)Nc1cc(N)nc2ccccc12 | > 50 µM | > 50 µM | – | –
CCCC[C@](C)(CO[C@@H]1O[C@H](C(=O)O)[C@@H](O)[C@H](O)[C@H]1O)Nc1nc(N)nc2cc(F)cnc12 | > 50 µM | > 50 µM | > 50 µM | –
CCCC(C)Nc1nc(N)nc2cccnc12 (stereo unspecified) | 5.1 µM | 3.1 µM | – | –
CCCC[C@H](CO)Nc1nc(N)nc2cccnc12 | > 50 µM | 0.79 µM | 7.8 µM | pKa [5]: 6.8; Ratio CC50/EC50 [4]: 10
CCCN(CCC)C(=O)C1=Cc2ccc(-c3ccc(C(=O)N4CCCC4)cc3)cc2N=C(N)C1 [MOTOLIMOD] | > 30 µM | 1.3 µM | – | –
CCCC[C@@](C)(CO)Nc1nc(N)nc2cc(F)cnc12 | > 50 µM | 3.3 µM | 0.79 µM | Ratio CC50/EC50 [4]: 0.2
CCCCNc1nc(N)nc2cccnc12 | 2.2 µM | 1.9 µM | – | –
CCCC[C@](C)(CO)Nc1nc(N)nc2cccnc12 | 15 µM | 0.17 µM | 31 µM | Ratio EC50 [6]: > 80; Ratio CC50/EC50 [4]: 182; Papp A→B [7]: 29 ×10⁻⁶ cm/s; Papp B→A [8]: 29 ×10⁻⁶ cm/s; CLhep predicted at 2 µM [9]: 58.3 mL/min/kg; CLhep predicted at 2 µM [10]: 23.3 mL/min/kg; CLhep predicted at 2 µM [11]: 21.7 mL/min/kg; CLhep predicted at 2 µM [12]: 13.3 mL/min/kg; Drug metabolism [13]: Metabolite_Detected
CCCC[C@@H](Nc1nc(N)nc2cccnc12)C(N)=O | > 50 µM | 36 µM | – | –
CCCC[C@@H](Nc1nc(N)nc2cccnc12)C(=O)O | > 50 µM | > 50 µM | – | –
CCCC[C@@](C)(Nc1nc(N)nc2cc(F)cnc12)C(=O)O | > 50 µM | > 50 µM | > 50 µM | –
CCC[C@H](CO)Nc1nc(N)nc2cccnc12 | > 50 µM | 19 µM | – | –
CCCC[C@H](CO)Nc1cc(N)nc2ccccc12 | > 50 µM | > 50 µM | – | –
CCCC[C@@H](CO)Nc1nc(N)nc2cccnc12 | 0.91 µM | 0.42 µM | – | –
C[C@](CO)(CCCCO)Nc1nc(N)nc2cc(F)cnc12 | > 50 µM | > 50 µM | > 50 µM | –
CCCCCC[C@](C)(CO)Nc1nc(N)nc2cccnc12 | > 50 µM | 10 µM | 3.6 µM | Ratio CC50/EC50 [4]: 0.4
CCCC[C@@H](CO)Nc1nc(N)nc2ccccc12 | 0.57 µM | 0.71 µM | – | –
CCCCOc1nc(N)nc2cccnc12 | > 50 µM | > 50 µM | – | –
CCCCC(CO)(CCCC)Nc1nc(N)nc2cccnc12 | > 50 µM | > 50 µM | 38 µM | –
CCCC[C@@H](Nc1nc(N)nc2cccnc12)C(=O)NC | > 50 µM | > 50 µM | – | –
CCCC[C@H](CCO)Nc1nc(N)nc2cccnc12 | > 50 µM | 4.3 µM | – | –
